Test results published in the RNAGym collection of RNA variant scans (doi:10.1126/science.aae0568).
Variants at the floor of the assay were thinned out.

B1: tRNA (parent)
chain: GUUCCGUUGGCGUAAUGGUAACGCGUCUCCCUCCUAAGGAGAAGACUGCGGGUUCGAGUCCCGUACGGAACG

Variants of: B1
Assay: yeast fitness relative to wild type (ratio to wild type); higher = fitter; tRNA-Arg(CCU), competitive growth, 37 C, YPD
Method in brief: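 Variants of the tRNA-Arg(CCU) gene, chemically synthesised with a 3% per-site mutation rate at 69 sites, were placed at the native genomic locus in Saccharomyces cerevisiae. The pooled strains were competed in YPD at 37°C for 24 hours in six parallel replicates. Gene amplicons from the start population and from each end population were read by 100-nucleotide paired-end sequencing. Darwinian fitness relative to wild type came from changes in genotype frequencies; genotypes needed ≥ 100 starting reads, and estimates < 0.5 were set to 0.5.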

Row | Variant | yeast fitness
1 | C11U U59A C60U | 0.543
2 | C27U U47G G50A | ≤ 0.5
3 | U13A A20G C24U U59C | ≤ 0.5
4 | A36U U47G A70G | ≤ 0.5
5 | C27G C31G C49A U53C | ≤ 0.5
6 | U28A G48C A69U A70U | ≤ 0.5
7 | U19C U28C C46U | 0.712
8 | A20G A36U | 0.644
9 | C11U A40C U53A A69C A70U | ≤ 0.5
10 | U3A G9C A20G C29A G56A G67U | ≤ 0.5
11 | G6A C11A C61A | ≤ 0.5
12 | C5G U26G C34G A40C C46U C49G | 0.558
13 | G18C C24G C46A | ≤ 0.5
14 | C24G C29A A43U G68C | 0.561
15 | C31A A43G A65G | 0.702
16 | C5G A14C A37G | ≤ 0.5
17 | A36U A57U | 0.547
18 | G12C C24G C27U A43U G67A | ≤ 0.5
19 | A20U G50A C60G | ≤ 0.5
20 | G23A C62U A69U | 0.642
21 | U2A C4A U13C A42G C55G G67A | ≤ 0.5
22 | C24A U54C | 0.634
23 | C49A C61G | 0.541
24 | U13A C30A C31U A43C | 0.942

Row | Variant | yeast fitness
25 | C4A C11G U19G | ≤ 0.5
26 | U2C U16G | 0.96
27 | C11A U19A C29A U32A G44U G58A | ≤ 0.5
28 | C31U G48A | 0.949
29 | C34G C49G G68C | 0.629
30 | A14C C31G A43C G51A | ≤ 0.5
31 | U8C G39C U47C C60A C61G A69U | ≤ 0.5
32 | C4G U8A G12A C34A G50C | ≤ 0.5
33 | G10C G63A C66U | ≤ 0.5
34 | A15U A20C C27U | 0.748
35 | U7A A15C C27A U47C G58C | ≤ 0.5
36 | U3A A14G G23C | 0.716
37 | A20G A43C G56A A57U | ≤ 0.5
38 | A14C G48C | 0.658
39 | U35C A37U C46G U54C C61A | ≤ 0.5
40 | G10C C27U A36C C61U A65G | ≤ 0.5
41 | G17C G51A G63C A69U | ≤ 0.5
42 | C29U A42U A43U C55G C62G | ≤ 0.5
43 | G9A A37C A65C | 0.56
44 | G9A A40U C62G | 0.593
45 | U7A C22U | 0.798
46 | C11A C31U G41C A43C C60G | ≤ 0.5
47 | U2A U28C C49U C62G | ≤ 0.5
48 | C5G A65C G68A | 0.671

Row | Variant | yeast fitness
49 | A37U G48C A70U | 0.547
50 | C30A G56U A65G | ≤ 0.5
51 | U2A C11G C31U A36G | 0.646
52 | U2G C24A C46A A70C | 1.01
53 | G10C A14U U19A C22U C62A | ≤ 0.5
54 | G44C C61A C66U | 0.824
55 | A20C C46G C62G | 0.529
56 | C11G A20G C33U A37U | ≤ 0.5
57 | U2C U28A A43C A57C C62A | 0.572
58 | C4G U64C G68C | 0.632
59 | U3A U26C A43C A70U | ≤ 0.5
60 | U3A U7C A15U G23C C27U G52A | ≤ 0.5
61 | U16A C29U | 0.775
62 | U28C G68C | 0.884
63 | C27G C33U A45U G63A | ≤ 0.5
64 | C4G A14C C49U | ≤ 0.5
65 | U8C C31G A45G C62G | ≤ 0.5
66 | C24U C30A G50A | 0.587
67 | C5G G12A | 0.932
68 | A36U C55A | ≤ 0.5
69 | C11U G12A C31U U53C G63A A65C | ≤ 0.5
70 | A20C C27U G67U | 0.674
71 | A14C C49U U64A | 0.556
72 | C4G U13A A21C A43U A45G | 0.559

Row | Variant | yeast fitness
73 | C5G G17A A20C C49G | 0.551
74 | C11U G50A A69C | 0.522
75 | A14C C31G C62A A65U C66U | 0.506
76 | U13C U26C C27G C34U A37U A43G A45G C46U | ≤ 0.5
77 | U13G C22U C31A C55U G63A A69C | ≤ 0.5
78 | U54G C55G A65U | ≤ 0.5
79 | C5G A21C U32C G39A A57U U59C | ≤ 0.5
80 | G18A A42C G48A C60A | ≤ 0.5
81 | A43C A57U | 0.678
82 | G25A A45C C66U G67C | 0.608
83 | A14C G25C G48A | 0.608
84 | U2A G39C A70G | ≤ 0.5
85 | G10A G50A U59A C61A C66G | 0.606
86 | A15C G18A A20U | ≤ 0.5
87 | A37C C49U C55A C60A | ≤ 0.5
88 | C4A A14C G41A G48C C55A A65C | 0.556
89 | C5G C24G C27G C60U | 0.627
90 | C24U U26A U28G G52A | ≤ 0.5
91 | C5A A21G C31G | 0.62
92 | A14U A69U A70C | ≤ 0.5
93 | C24U U28C A37G C62U | ≤ 0.5
94 | G10A C30U G63A | 0.538
95 | G9C C31G A69G | ≤ 0.5
96 | U3C C11U U13C C24A A43C G50C C60G | ≤ 0.5

Row | Variant | yeast fitness
97 | C24G G25A | 0.852
98 | G10A U64A | 0.73
99 | G17A C29G U59G C61G C62U | ≤ 0.5
100 | G41C A57U G63A | 0.567
101 | C22G C49A | 0.682
102 | C4U A20G U32G A43C A45U | ≤ 0.5
103 | A43G G51C U54A A57C | ≤ 0.5
104 | G6A G18C C30G C34A A37C C61U A65U | ≤ 0.5
105 | C22U C27A C46A | 0.66
106 | C5G A14U A20C A45G | ≤ 0.5
107 | U2G C66U | 0.858
108 | C11U A21C A42C A69C | ≤ 0.5
109 | C11A A70G | 0.774
110 | C4G U7A A42C G48C | ≤ 0.5
111 | C22U C55U | 0.686
112 | G52C C55U A65U | ≤ 0.5
113 | C34U A40G C46A C49G A65G | ≤ 0.5
114 | A36G A43U U47G U53G | ≤ 0.5
115 | A15C G18A C24A C34U C46G | ≤ 0.5
116 | U7A C27U A69C | 0.649
117 | U2A G25A U32C | 0.903
118 | G6C U32A | 0.756
119 | C5G A42C U54G | ≤ 0.5
120 | U16A G39C | 0.646

Row | Variant | yeast fitness
121 | U3C U32C C33U A42U | 0.563
122 | C5U A20C A70U | 0.732
123 | C5A C31G A37G C62U G63C | 0.577
124 | G25C G44A | 0.97
125 | A20U C60G | 0.691
126 | A21C C24A G39A | ≤ 0.5
127 | A15G C24A G52A | ≤ 0.5
128 | A36G A45C G52C | 0.533
129 | C27U G39C C60A | ≤ 0.5
130 | U8G A45C | 0.537
131 | C11G A42G A45U U64C A70C | 0.527
132 | U47G | 0.633
133 | C5G U19C C24U | 0.684
134 | A21U A42U A57G | 0.548
135 | C11U C31G | 0.791
136 | C24U A40C G68C | 0.502
137 | C11U C22G C34A C49U | ≤ 0.5
138 | U3C C34U G41C C49U G58A U64A | ≤ 0.5
139 | U3C A21G C29G | ≤ 0.5
140 | C5U G41A G52C | ≤ 0.5
141 | C27U C33U G51A A70G | 0.555
142 | A15C G48C C61A | ≤ 0.5
143 | C24U C33U C34G A40U | ≤ 0.5
144 | U13A C62U | 1.05

Row | Variant | yeast fitness
145 | G48A G68U A69C | 0.524
146 | C11U U13A A57U U64G A65G | ≤ 0.5
147 | C5U C11U U32G C33A U47A C62U C66G | ≤ 0.5
148 | C5U C22U C34U G41A A45G | ≤ 0.5
149 | A37G G44A C66U | 0.731
150 | C22A C29U C66U | ≤ 0.5
151 | A21C C27U C33U | 0.544
152 | C30U A70G | 0.941
153 | U2C | 1
154 | U59G A65G | 0.965
155 | C11U A15U C34A | 0.588
156 | U16C C46G C49U | 0.731
157 | U64A G68C | 0.709
158 | C29U A70G | 0.887
159 | C5U C62U A65C | 0.739
160 | G6A C27U C29A | ≤ 0.5
161 | G9A A21U A36G A40C | ≤ 0.5
162 | A43G A45G C55U G68A | ≤ 0.5
163 | C4G G58C C62U | 0.651
164 | G9C G41C | 0.575
165 | G6C C46U | 0.966
166 | C31G A65G | 0.867
167 | U16A C27G C46G G67A | 0.505
